Assay results published in ChEMBL document CHEMBL2331355, “Synthesis, structure activity relationship and mode of action of 3-substitutedphenyl-1-(2,2,8,8-tetramethyl-3,4,9,10-tetrahydro-2H,8H-pyrano[2,3-f]chromen-6-yl)-propenones as novel anticancer agents in human leukaemia HL-60 cells” (Eur J Med Chem, 2013).
The source made the active and inactive calls. The rule behind the calls is not given here.

How the values were obtained:
[1] = tested on: HL-60; experiment: Induction of apoptosis in human HL60 cells assessed as DNA fragmentation at 20 uM after 24 hrs by SDS-PAGE analysis; assay type: functional, cell-based; settings: in the assay text read “agarose gel electrophoresis” for “SDS-PAGE analysis”
How it was run: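 HL-60 cells (2 × 10⁶/3 ml/well) treated at 20 µM for 24 h. Lysed, then digested with RNase (400 µg/ml, 37 °C, 90 min) and proteinase K (200 µg/ml, 50 °C, 1 h). DNA extracted with phenol/chloroform/isoamyl alcohol and alcohol-precipitated. Run on 1.8% agarose gel at 70 V for 1 h, stained with ethidium bromide, and scored for laddering.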

[2] = tested on: HL-60; experiment: Cell cycle arrest in human HL60 cells assessed as S phase cells at 20 uM after 24 hrs by PI staining-based flow cytometric analysis (reference value: 49%); assay type: functional
[3] = tested on: HL-60; experiment: Growth inhibition of human HL60 cells at 30 uM after 48 hrs by MTT assay; assay type: functional, cell-based
How it was run: (§1)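 Single-concentration MTT screen at 50 µM over 48 h in 96-well plates. Compounds giving >50% inhibition were rescreened at 30 µM. OD read at 570 nm, reference 620 nm. Result expressed as % growth inhibition versus untreated control. Mitomycin C, adriamycin or 5-fluorouracil used as positive controls. Mean ± SD of three independent experiments.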

[4] = tested on: MDA-MB-435; experiment: Growth inhibition of human MDA-MB-435 cells at 50 uM after 48 hrs by MTT assay; assay type: functional; settings: MDA-MB-435, 48 h, read-out: GI; how it was run: as §1
[5] = tested on: MIA PaCa-2; experiment: Cytotoxicity against human MIAPaCa2 cells after 48 hrs by MTT assay; assay type: functional, cell-based; settings: MIA PaCa-2, 48 h
How it was run: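 MTT assay in 96-well plates, 48 h exposure across 1–100 µM. OD read at 570 nm against a 620 nm reference. Untreated control OD taken as 100% viability. IC50 derived from the concentration–response curves. Mean ± SD, n = 8 wells, from three independent experiments.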

[6] = tested on: HL-60; experiment: Induction of apoptosis in human HL60 cells at 20 uM after 24 hrs by PI-staining based flow cytometric analysis (reference value: 0.7 %); assay type: functional
[7] = tested on: HL-60; experiment: Cell cycle arrest in human HL60 cells assessed as S phase cells at 5 uM after 24 hrs by PI staining-based flow cytometric analysis (reference value: 49%); assay type: functional
[8] = tested on: HL-60; experiment: Induction of apoptosis in human HL60 cells at 15 uM after 24 hrs by PI-staining based flow cytometric analysis (reference value: 0.7 %); assay type: functional
[9] = tested on: HL-60; experiment: Cell cycle arrest in human HL60 cells assessed as accumulation of G0/G1 phase cells at 20 uM after 24 hrs by PI staining-based flow cytometric analysis (reference value: 48%); assay type: functional

Compound	Activity [1]	Activity [2] [%]	growth inhibition (GI) [3]	inhibition of growth at 50 µM [4] [%]	IC50 [5] [µM]	Activity [6] [%]	Activity [7] [%]	Activity [8] [%]	Activity [9] [%]
CC1(C)CCc2cc(C(=O)/C=C/c3ccc([N+](=O)[O-])cc3)c3c(c2O1)CCC(C)(C)O3	Active	37	Active	78	45	32	47	14	59
CC1(C)CCc2cc(C(=O)/C=C/c3cccc([N+](=O)[O-])c3)c3c(c2O1)CCC(C)(C)O3	Active	11	Active	88	18	58	48	30	86
